Drawing on ChEMBL document CHEMBL1781892, “Microwave assisted synthesis and structure-activity relationship of 4-hydroxy-N'-[1-phenylethylidene]-2H/2-methyl-1,2-benzothiazine-3-carbohydrazide 1,1-dioxides as anti-microbial agents” (2011), this text covers MFC and MIC for 7 molecules.

Test [1] relates to Trichoderma viride. In words: Antifungal activity against Trichoderma viride using 1 x 10^5 spore/100 uL assessed as 99.5% fungal killing of original inoculum after 72 hrs by microdilution method. The test is classed as functional.
The subject of test [2] is Aspergillus fumigatus. As to the kind of experiment: Antifungal activity against Aspergillus fumigatus using 1 x 10^5 spore/100 uL assessed as 99.5% fungal killing of original inoculum after 72 hrs by microdilution method. The test is classed as functional.
For another test, the system named is Escherichia coli. As to the kind of experiment: Antibacterial activity against Escherichia coli using 1 x 10^4 CFU/ml inoculum after 24 hrs by microdilution method. The test is classed as functional.
A further test relates to Salmonella typhi. As to the kind of experiment: Antibacterial activity against Salmonella typhi using 1 x 10^4 CFU/ml inoculum after 24 hrs by microdilution method. It is filed as functional, Salmonella enterica subsp. enterica serovar Typhi.
Another test relates to Pseudomonas aeruginosa. As to the kind of experiment: Antibacterial activity against Pseudomonas aeruginosa using 1 x 10^4 CFU/ml inoculum after 24 hrs by microdilution method. The test is classed as functional.
Test [3] concerns Curvularia australiensis. In words: Antifungal activity against Drechslera australiensis using 1 x 10^5 spore/100 uL after 72 hrs by microdilution method. It is filed as functional.
In another test the test system is Staphylococcus aureus. In words: Antibacterial activity against Staphylococcus aureus using 1 x 10^4 CFU/ml inoculum after 24 hrs by microdilution method. It is filed as functional.
The next test relates to Bacillus thuringiensis. In words: Antibacterial activity against Bacillus thuringiensis using 1 x 10^4 CFU/ml inoculum after 24 hrs by microdilution method. It is filed as functional.
For the next test, the system named is Bacillus cereus. In words: Antibacterial activity against Bacillus cereus using 1 x 10^4 CFU/ml inoculum after 24 hrs by microdilution method. The test is classed as functional.
Test [4] relates to Aspergillus niger. As to the kind of experiment: Antifungal activity against Aspergillus niger using 1 x 10^5 spore/100 uL assessed as 99.5% fungal killing of original inoculum after 72 hrs by microdilution method. It is filed as functional.
The nature of test [5]: Antifungal activity against Trichoderma reesei using 1 x 10^5 spore/100 uL assessed as 99.5% fungal killing of original inoculum after 72 hrs by microdilution method. The test is classed as functional.
In a further test the test system is Bacillus subtilis. As to the kind of experiment: Antibacterial activity against Bacillus subtilis using 1 x 10^4 CFU/ml inoculum after 24 hrs by microdilution method. The test is classed as functional.
In test [6] the test system is Trichoderma viride. As to the kind of experiment: Antifungal activity against Trichoderma viride using 1 x 10^5 spore/100 uL after 72 hrs by microdilution method. It is filed as functional.
The test system of test [7] is Aspergillus flavus. In words: Antifungal activity against Aspergillus flavus using 1 x 10^5 spore/100 uL assessed as 99.5% fungal killing of original inoculum after 72 hrs by microdilution method. The test is classed as functional.
The nature of test [8]: Antifungal activity against Trichoderma reesei using 1 x 10^5 spore/100 uL after 72 hrs by microdilution method. It is filed as functional. The gist of the method: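 Spores washed from malt agar cultures with sterile 0.85% saline plus 0.1% Tween 80, adjusted to about 1.0×10^5 per 100 µl well. Compounds from a 1 mg/ml DMSO stock were serially diluted in malt broth with inoculum in 96-well plates and incubated 72 h at 28 °C. MIC is the lowest concentration with no visible growth under a binocular microscope. DMSO served as negative control.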

The test system of test [9] is Aspergillus fumigatus. In words: Antifungal activity against Aspergillus fumigatus using 1 x 10^5 spore/100 uL after 72 hrs by microdilution method. The test is classed as functional.
For test [10], the system named is Aspergillus niger. In words: Antifungal activity against Aspergillus niger using 1 x 10^5 spore/100 uL after 72 hrs by microdilution method. The test is classed as functional.
Test [11] concerns Aspergillus flavus. As to the kind of experiment: Antifungal activity against Aspergillus flavus using 1 x 10^5 spore/100 uL after 72 hrs by microdilution method. The test is classed as functional.
The subject of test [12] is Curvularia australiensis. In words: Antifungal activity against Drechslera australiensis using 1 x 10^5 spore/100 uL assessed as 99.5% fungal killing of original inoculum after 72 hrs by microdilution method. It is filed as functional.

Consider `C/C(=N\NC(=O)C1=C(O)c2ccccc2S(=O)(=O)N1C)c1ccccc1O`, for which the MFC in the test on Trichoderma viride [1] is >200 ×10⁻² umol; with Aspergillus fumigatus [2], >200 ×10⁻² umol; with Aspergillus niger [4] it was >200 ×10⁻² umol; in [5], > 200 ×10⁻² µmol; with Aspergillus flavus [7] it was >200 ×10⁻² umol; with Curvularia australiensis [12] it was >200 ×10⁻² umol. Further, the MIC is 19.6 ×10⁻² umol in the test with Escherichia coli; 22.3 ×10⁻² umol with Salmonella typhi; 20.2 ×10⁻² umol against Pseudomonas aeruginosa; >100 ×10⁻² umol in the test on Curvularia australiensis [3]; 17.7 ×10⁻² umol in the test with Staphylococcus aureus; 4 ×10⁻² umol against Bacillus thuringiensis. Moreover, the MIC against Bacillus cereus was 4 ×10⁻² umol; against Bacillus subtilis, 4.2 ×10⁻² umol; against Trichoderma viride [6] it was >100 ×10⁻² umol; in [8] it was > 100 ×10⁻² µmol; in the test on Aspergillus fumigatus [9] it was >100 ×10⁻² umol; with Aspergillus niger [10] it was >100 ×10⁻² umol. Further, the MIC in the test with Aspergillus flavus [11] was >100 ×10⁻² umol.
Turning to `C/C(=N\NC(=O)C1=C(O)c2ccccc2S(=O)(=O)N1)c1cccc(O)c1`, the MFC in the test with Trichoderma viride [1] is >200 ×10⁻² umol; in the test on Aspergillus fumigatus [2], >200 ×10⁻² umol; in the test on Aspergillus niger [4], >200 ×10⁻² umol; in test [5], > 200 ×10⁻² µmol; in the test on Aspergillus flavus [7], >200 ×10⁻² umol; with Curvularia australiensis [12], >200 ×10⁻² umol. The MIC was 19.7 ×10⁻² umol with Escherichia coli; 23.5 ×10⁻² umol in the test with Salmonella typhi; 21.2 ×10⁻² umol in the test on Pseudomonas aeruginosa; >100 ×10⁻² umol against Curvularia australiensis [3]; 18.4 ×10⁻² umol in the test with Staphylococcus aureus; 4.4 ×10⁻² umol against Bacillus thuringiensis. Further, the MIC was 4.5 ×10⁻² umol in the test with Bacillus cereus; 4.6 ×10⁻² umol in the test with Bacillus subtilis; >100 ×10⁻² umol in the test on Trichoderma viride [6]; > 100 ×10⁻² µmol in [8]; >100 ×10⁻² umol in the test on Aspergillus fumigatus [9]; >100 ×10⁻² umol against Aspergillus niger [10]. Moreover, the MIC against Aspergillus flavus [11] is reported as >100 ×10⁻² umol.
For `COc1ccc(/C(C)=N/NC(=O)C2=C(O)c3ccccc3S(=O)(=O)N2)cc1`, the MFC in the test on Trichoderma viride [1] turned out to be 158.8 ×10⁻² umol; in the test with Aspergillus fumigatus [2], 153.6 ×10⁻² umol; with Aspergillus niger [4], 179.5 ×10⁻² umol; in test [5], 160 ×10⁻² µmol; in the test on Aspergillus flavus [7], 169.3 ×10⁻² umol; in the test on Curvularia australiensis [12], 159.6 ×10⁻² umol. The MIC in the test with Escherichia coli is 27.8 ×10⁻² umol; in the test with Salmonella typhi it was 32.7 ×10⁻² umol; in the test with Pseudomonas aeruginosa it was 29.3 ×10⁻² umol; in the test on Curvularia australiensis [3], 81.1 ×10⁻² umol; against Staphylococcus aureus, 26.7 ×10⁻² umol; against Bacillus thuringiensis it was 7.8 ×10⁻² umol. Also, the MIC amounted to 7.8 ×10⁻² umol against Bacillus cereus; 7.5 ×10⁻² umol with Bacillus subtilis; 80.5 ×10⁻² umol with Trichoderma viride [6]; 79.9 ×10⁻² µmol in [8]; 77.7 ×10⁻² umol against Aspergillus fumigatus [9]; 87.3 ×10⁻² umol with Aspergillus niger [10]. The MIC in the test on Aspergillus flavus [11] worked out at 86.2 ×10⁻² umol.
As for `C/C(=N\NC(=O)C1=C(O)c2ccccc2S(=O)(=O)N1C)c1ccc(O)cc1`, the MFC in the test on Trichoderma viride [1] was >200 ×10⁻² umol; with Aspergillus fumigatus [2], >200 ×10⁻² umol; in the test on Aspergillus niger [4], >200 ×10⁻² umol; in [5] it was > 200 ×10⁻² µmol; in the test on Aspergillus flavus [7], >200 ×10⁻² umol; in the test with Curvularia australiensis [12], >200 ×10⁻² umol. The MIC with Escherichia coli was 21 ×10⁻² umol; in the test on Salmonella typhi, 25.1 ×10⁻² umol; against Pseudomonas aeruginosa it was 22.1 ×10⁻² umol; against Curvularia australiensis [3], >100 ×10⁻² umol; against Staphylococcus aureus it was 18.9 ×10⁻² umol; in the test on Bacillus thuringiensis it was 5 ×10⁻² umol. Besides, the MIC in the test with Bacillus cereus is 4.6 ×10⁻² umol; in the test with Bacillus subtilis, 4.8 ×10⁻² umol; against Trichoderma viride [6], >100 ×10⁻² umol; in test [8], > 100 ×10⁻² µmol; against Aspergillus fumigatus [9], >100 ×10⁻² umol; with Aspergillus niger [10], >100 ×10⁻² umol. The MIC in the test on Aspergillus flavus [11] was >100 ×10⁻² umol.
In the case of `C/C(=N\NC(=O)C1=C(O)c2ccccc2S(=O)(=O)N1C)c1ccc(N)cc1`, the MFC came out at 142 ×10⁻² umol in the test on Trichoderma viride [1]; 151.6 ×10⁻² umol in the test with Aspergillus fumigatus [2]; 167 ×10⁻² umol in the test with Aspergillus niger [4]; 136 ×10⁻² µmol in [5]; 166.3 ×10⁻² umol with Aspergillus flavus [7]; 133.7 ×10⁻² umol with Curvularia australiensis [12]. In addition, the MIC in the test on Escherichia coli worked out at 22.4 ×10⁻² umol; against Salmonella typhi, 27.5 ×10⁻² umol; in the test with Pseudomonas aeruginosa, 24.3 ×10⁻² umol; against Curvularia australiensis [3], 69.8 ×10⁻² umol; in the test with Staphylococcus aureus it was 20.4 ×10⁻² umol; with Bacillus thuringiensis it was 6.3 ×10⁻² umol. Besides, the MIC in the test with Bacillus cereus worked out at 6.2 ×10⁻² umol; against Bacillus subtilis, 6.2 ×10⁻² umol; against Trichoderma viride [6], 71.1 ×10⁻² umol; in test [8], 68 ×10⁻² µmol; in the test on Aspergillus fumigatus [9], 73.6 ×10⁻² umol; against Aspergillus niger [10], 83.7 ×10⁻² umol. In addition, the MIC against Aspergillus flavus [11] is on record as 82.9 ×10⁻² umol.
For the molecule `C/C(=N\NC(=O)C1=C(O)c2ccccc2S(=O)(=O)N1)c1ccc(O)cc1`, the MFC in the test with Trichoderma viride [1] was >200 ×10⁻² umol; in the test with Aspergillus fumigatus [2] it was >200 ×10⁻² umol; with Aspergillus niger [4], >200 ×10⁻² umol; in test [5], > 200 ×10⁻² µmol; in the test on Aspergillus flavus [7] it was >200 ×10⁻² umol; with Curvularia australiensis [12] it was >200 ×10⁻² umol. In addition, the MIC is reported as 21.3 ×10⁻² umol with Escherichia coli; 25.2 ×10⁻² umol against Salmonella typhi; 22.6 ×10⁻² umol in the test with Pseudomonas aeruginosa; >100 ×10⁻² umol in the test with Curvularia australiensis [3]; 19 ×10⁻² umol with Staphylococcus aureus; 5 ×10⁻² umol against Bacillus thuringiensis. Moreover, the MIC was 4.8 ×10⁻² umol in the test with Bacillus cereus; 4.9 ×10⁻² umol in the test on Bacillus subtilis; >100 ×10⁻² umol with Trichoderma viride [6]; > 100 ×10⁻² µmol in [8]; >100 ×10⁻² umol against Aspergillus fumigatus [9]; >100 ×10⁻² umol against Aspergillus niger [10]. The MIC with Aspergillus flavus [11] is on record as >100 ×10⁻² umol.
For `COc1cccc(/C(C)=N/NC(=O)C2=C(O)c3ccccc3S(=O)(=O)N2C)c1`, the MFC in the test with Trichoderma viride [1] was determined as 160.4 ×10⁻² umol; in the test with Aspergillus fumigatus [2], 168.2 ×10⁻² umol; in the test on Aspergillus niger [4], 190 ×10⁻² umol; in [5], 159 ×10⁻² µmol; in the test on Aspergillus flavus [7], 188.9 ×10⁻² umol; in the test with Curvularia australiensis [12], 154.8 ×10⁻² umol. Moreover, the MIC in the test on Escherichia coli was found to be 25.6 ×10⁻² umol; in the test on Salmonella typhi it was 29.4 ×10⁻² umol; with Pseudomonas aeruginosa it was 26.8 ×10⁻² umol; against Curvularia australiensis [3] it was 81.7 ×10⁻² umol; in the test on Staphylococcus aureus it was 24.1 ×10⁻² umol; with Bacillus thuringiensis, 7.8 ×10⁻² umol. Moreover, the MIC with Bacillus cereus stood at 7 ×10⁻² umol; in the test on Bacillus subtilis, 7.7 ×10⁻² umol; in the test on Trichoderma viride [6], 80.5 ×10⁻² umol; in test [8], 79.6 ×10⁻² µmol; in the test on Aspergillus fumigatus [9], 85.7 ×10⁻² umol; in the test with Aspergillus niger [10] it was 90.1 ×10⁻² umol. For the same molecule, the MIC in the test with Aspergillus flavus [11] is 92.6 ×10⁻² umol.
